# Measurements: ChEMBL document CHEMBL1795208 (J Med Chem, 2011)
# Columns and labels:
# Assay type in all cases: functional, cell-based
# SK-BR-3 = test: Antiproliferative activity against human SKBR3 cells expressing HER2 after 72 hrs by MTS/PMS assay; settings: SK-BR-3, 72 h
# Outline: (§1)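 Cells kept in Advanced DMEM/F12 (1:1) with non-essential amino acids, 2 mM L-glutamine, penicillin, streptomycin and 10% FBS at 37 °C, 5% CO2. Seeded at 2000/well, attached overnight. Compound added in DMSO across a concentration range (1% DMSO final) for 72 h. Viable cells read by MTS/PMS and normalized to 1% DMSO controls (100%). IC50 taken from separate triplicate experiments.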
# MCF7 = test: Antiproliferative activity against human MCF7 cells expressing estrogen receptor after 72 hrs by MTS/PMS assay; settings: MCF7, 72 h; outline: as §1
# [1] = Antiproliferative activity against human androgen-dependent LNCaP-LN3 cells after 72 hrs by MTS/PMS assay; settings: LNCaP-LN3, 72 h; outline: as §1
# B16-F10 = test: Antiproliferative activity against mouse B16F10 cells after 72 hrs by MTS/PMS assay; settings: B16-F10, 72 h; outline: as §1
# SK-MEL-28 = test: Antiproliferative activity against human SK-MEL-28 cells after 72 hrs by MTS/PMS assay; settings: SK-MEL-28, 72 h; outline: as §1
# [2] = Antiproliferative activity against human MDA1986 cells after 72 hrs by MTS/PMS assay; settings: MDA1986, 72 h; outline: as §1
# [3] = Antiproliferative activity against human JMAR cells after 72 hrs by MTS/PMS assay; outline: as §1
# [4] = Antiproliferative activity against human androgen-independent PC3MM2 cells after 72 hrs by MTS/PMS assay; settings: PC3MM2, 72 h; outline: as §1
SMILES,IC50 (SK-BR-3) [µM],IC50 (MCF7) [µM],IC50 [1] [µM],IC50 (B16-F10) [µM],IC50 (SK-MEL-28) [µM],IC50 [2] [µM],IC50 [3] [µM],IC50 [4] [µM]
COc1cccc(-c2cc(C(=O)Nc3cc4ccc(O[C@@H]5OCC[C@@H](O)[C@H]5O)c(C)c4oc3=O)ccc2OC)c1,6.23,2.56,3.59,37.5,14.9,13.4,2.79,–
COc1cccc(-c2cc(C(=O)Nc3cc4ccc(OC5C=CCC(C)(C)C5)c(C)c4oc3=O)ccc2OC)c1 (stereo not drawn),–,–,–,> 50,23.8,24.4,6.7,–
COc1cccc(-c2cc(C(=O)Nc3cc4ccc(OC5C=CCCC5)c(C)c4oc3=O)ccc2OC)c1 (stereo not drawn),–,–,–,> 50,18.6,22.4,7.5,–
COc1c(OCCCN(C)C)ccc2cc(NC(=O)c3cc4ccccc4[nH]3)c(=O)oc12,1.5,1.41,4.71,–,–,–,–,8.95
COc1cccc(-c2cc(C(=O)Nc3cc4ccc(OC(=O)N(C)C)c(OC)c4oc3=O)ccc2OC)c1,> 100,> 100,15.7,–,–,–,–,11.6
COc1cccc(-c2cc(C(=O)Nc3cc4ccc(OC5OC(C)(C)[C@H](OC)[C@@H](O)[C@H]5O)c(OC)c4oc3=O)ccc2OC)c1 (stereo partly drawn),13.9,9,0.11,–,–,–,–,1.44
COc1cccc(-c2cc(C(=O)Nc3cc4ccc(OC5C=CCC(C)C5)c(C)c4oc3=O)ccc2OC)c1 (stereo not drawn),–,–,–,> 50,20.6,21.8,24.9,–
COc1cccc(-c2cc(C(=O)Nc3cc4cc(OC)c(O[C@@H]5O[C@H](CO)C[C@@H](O)[C@H]5O)c(C)c4oc3=O)ccc2OC)c1,9.45,3.37,4.66,–,–,–,–,5.9
COc1cccc(-c2cc(C(=O)Nc3cc4ccc(O[C@H]5OCCC[C@H]5O)c(C)c4oc3=O)ccc2OC)c1,> 100,> 100,7.34,10.4,19.6,18.8,3.6,–
COc1cc2cc(NC(=O)c3cc4ccccc4[nH]3)c(=O)oc2c(C)c1OCCCN(C)C,0.57,0.56,–,2.03,1.35,1.81,2.65,2.58
COc1cccc(-c2cc(C(=O)Nc3cc4ccc(O[C@@H]5OCCC[C@@H](O)[C@H]5O)c(C)c4oc3=O)ccc2OC)c1,2.38,> 100,> 100,> 50,18.5,22.9,7.4,–
COc1cccc(-c2cc(C(=O)Nc3cc4ccc(OP(=O)(OC)OC)c(C)c4oc3=O)ccc2OC)c1,> 100,> 100,3.65,–,–,–,–,> 100
COc1cccc(-c2cc(C(=O)Nc3cc4cc(OC)c(O[C@H]5C[C@H](O)CCO5)c(C)c4oc3=O)ccc2OC)c1,> 100,> 100,1.49,–,–,–,–,1.24
COc1cccc(-c2cc(C(=O)Nc3cc4ccc(O[C@@H]5OCC[C@@H](O)[C@H]5O)c(OC)c4oc3=O)ccc2OC)c1,1.46,17.5,2.29,–,–,–,–,10.7
COc1cccc(-c2cc(C(=O)Nc3cc4cc(OC)c(OC5C=CCN(C(C)=O)C5)c(C)c4oc3=O)ccc2OC)c1 (stereo not drawn),–,–,–,21.4,27.6,25.1,35.1,–
COc1cccc(-c2cc(C(=O)Nc3cc4cc(OC)c(O[C@@H]5OCC[C@@H](O)[C@H]5O)c(C)c4oc3=O)ccc2OC)c1,7.18,9.5,12.8,–,–,–,–,24
COc1cccc(-c2cc(C(=O)Nc3cc4cc(OC)c(OC(C)=O)c(C)c4oc3=O)ccc2OC)c1,5.72,1.5,1.05,–,–,–,–,1.69

SMILES,IC50 (SK-BR-3) [µM],IC50 (MCF7) [µM],IC50 [1] [µM],IC50 (B16-F10) [µM],IC50 (SK-MEL-28) [µM],IC50 [2] [µM],IC50 [3] [µM],IC50 [4] [µM]
COc1cccc(-c2cc(C(=O)Nc3cc4ccc(OP(=O)(OC)OC)c(OC)c4oc3=O)ccc2OC)c1,18.1,> 100,6.58,–,–,–,–,11.5
COc1cccc(-c2cc(C(=O)Nc3cc4ccc(O[C@H]5C[C@H](O)CCO5)c(C)c4oc3=O)ccc2OC)c1,> 100,> 100,3.11,–,–,–,–,> 100
COc1cccc(-c2cc(C(=O)Nc3cc4ccc(O[C@@H]5OC[C@@H](O)[C@H]5O)c(C)c4oc3=O)ccc2OC)c1,12.5,37.2,3.65,4.55,5.74,1.94,12.6,–
COc1cccc(-c2cc(C(=O)Nc3cc4ccc(OCC(O)CO)c(OC)c4oc3=O)ccc2OC)c1 (stereo not drawn),> 50,> 50,0.96,–,–,–,–,1.66
COc1cccc(-c2cc(C(=O)Nc3cc4ccc(OCCCN(C)C)c(OC)c4oc3=O)ccc2OC)c1,0.91,1.53,8.03,–,–,–,–,4.08
COc1cccc(-c2cc(C(=O)Nc3cc4ccc(OCCCN(C)C)c(C)c4oc3=O)ccc2OC)c1,0.6,0.5,37.5,–,–,–,–,12.8
CNC(=O)Oc1ccc2cc(NC(=O)c3ccc(OC)c(-c4cccc(OC)c4)c3)c(=O)oc2c1C,2.4,1.72,3.75,–,–,–,–,5.22
COc1cccc(-c2cc(C(=O)Nc3cc4ccc(OC(N)=O)c(C)c4oc3=O)ccc2OC)c1,3.02,1.16,2.61,–,–,–,–,6.37
COc1cccc(-c2cc(C(=O)Nc3cc4cc(OC)c(O[C@@H]5C[C@H](O)CCO5)c(C)c4oc3=O)ccc2OC)c1,1.37,> 100,3.27,–,–,–,–,2.35
COc1cccc(-c2cc(C(=O)Nc3cc4cc(OC)c(OCCN(C)C)c(C)c4oc3=O)ccc2OC)c1,1.42,1.29,6.28,–,–,–,–,4.87
COc1cccc(-c2cc(C(=O)Nc3cc4ccc(OC(=O)N(C)C)c(C)c4oc3=O)ccc2OC)c1,39.9,74.4,5.4,–,–,–,–,> 100
COc1cccc(-c2cc(C(=O)Nc3cc4cc(OC)c(OC5CCCN(C(C)=O)C5)c(C)c4oc3=O)ccc2OC)c1 (stereo not drawn),–,–,–,23.9,29.4,36.4,32.8,–
COc1cccc(-c2cc(C(=O)Nc3cc4ccc(O)c(OC)c4oc3=O)ccc2OC)c1,> 100,5.32,6.18,–,–,–,–,> 100
COc1cccc(-c2cc(C(=O)Nc3cc4ccc(O[C@@H]5OCC[C@H]5O)c(C)c4oc3=O)ccc2OC)c1,> 100,> 100,–,42.7,18.4,21.4,14.9,–
COc1cccc(-c2cc(C(=O)Nc3cc4ccc(OC(C)=O)c(OC)c4oc3=O)ccc2OC)c1,20.5,8.62,14.6,–,–,–,–,19.3
COc1cccc(-c2cc(C(=O)Nc3cc4ccc(O)c(C)c4oc3=O)ccc2OC)c1,8.88,6.93,3.21,–,–,–,–,5.36
COc1cccc(-c2cc(C(=O)Nc3cc4cc(OC)c(O[C@@H]5OC[C@@H](O)[C@H]5O)c(C)c4oc3=O)ccc2OC)c1,9.45,3.37,4.72,–,–,–,–,9.56
